The subject of assay [1] is HT-1080. As to the kind of experiment: Antiproliferative activity against human HT-1080 cells assessed as inhibition of cell growth incubated for 24 hrs by CCK-8 assay. Format: functional, cell-based. The following applies: for IC50: HT-1080, 24 h. In a few lines: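 HT1080 cells exposed to compound for 24 h; viability read by CCK-8; IC50 from growth inhibition.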
On the technique in general: Formazan colour is commonly taken as a measure of viable cells.

The target in assay [2] is T1, von Hippel-Lindau disease tumor suppressor/Phospholipid hydroperoxide glutathione peroxidase GPX4 (Homo sapiens) (UniProt P40337+P36969). As to the kind of experiment: PROTAC activity at VHL/GPX4 in human HT-1080 cells assessed as induction of protein degradation at 0.2 uM measured after 6 hrs by Western blot analysis relative to control. It is filed as cell-based. The essentials: (§1)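 Time course in HT1080 cells at 0.2 μM compound. GPX4 detected by Western blot. Band density was quantified by gray-scale densitometry and normalized to GAPDH.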
(A western blot detects proteins with antibodies after separation by electrophoresis.)

The target in assay [3] is T1, von Hippel-Lindau disease tumor suppressor/Phospholipid hydroperoxide glutathione peroxidase GPX4 (Homo sapiens). As to the kind of experiment: PROTAC activity at VHL/GPX4 in human HT-1080 cells assessed as induction of protein degradation at 0.2 uM measured for 24 hrs by Western blot analysis. It is filed as cell-based. The essentials: as §1
The target is the same in assay [4]. As to the kind of experiment: PROTAC activity at VHL/GPX4 in human HT-1080 cells assessed as induction of protein degradation by measuring maximal degradation at 0.06 to 5 uM by Western blot analysis relative to control. It is filed as cell-based. The following applies: dose 0.06-5 µM.
For assay [5] the target is unchanged. As to the kind of experiment: (§2) PROTAC activity at VHL/GPX4 in human HT-1080 cells assessed as induction of protein degradation by Western blot analysis. Format: cell-based.
The target of assay [6] is von Hippel-Lindau disease tumor suppressor/Phospholipid hydroperoxide glutathione peroxidase GPX4 (Homo sapiens, UniProt P36969+P40337). The description is as §2. It is filed as cell-based.
Assay [7] concerns the target T1, von Hippel-Lindau disease tumor suppressor/Phospholipid hydroperoxide glutathione peroxidase GPX4 (Homo sapiens). As to the kind of experiment: PROTAC activity at VHL/GPX4 in human HT-1080 cells assessed as induction of protein degradation at 0.2 uM incubated for 12 hrs in presence of MG132 and chloroquine by Western blot analysis. Format: cell-based. The essentials:
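HT1080 cells treated 12 h with degrader alongside MG132 (0.3 μM) and chloroquine (50 μM); chloroquine given as pretreatment. GPX4 detected by Western blot, band density quantified by gray-scale analysis.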

Assay [8] shares this target. As to the kind of experiment: PROTAC activity at VHL/GPX4 in human HT-1080 cells assessed as induction of protein degradation at 0.2 uM measured after 12 hrs by Western blot analysis relative to control. It is filed as cell-based. The essentials:
as §1

Assay [9] deals with HT-1080. As to the kind of experiment: Induction of ROS accumulation in human HT-1080 cells incubated for 12 hrs by DCFH-DA staining based flow cytometry analysis. It is filed as functional, cell-based. The following applies: dose 0.25-1 µM. In a few lines: (§3)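 HT1080 cells loaded with 10 μM DCFH-DA, then treated 12 h with compound at various concentrations; intracellular ROS measured by flow cytometry. For the rescue arm, cells were pretreated 2 h with ferroptosis inhibitor Fer-1 (5 μM) and kept in its presence.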
In general terms: Flow cytometry measures light scatter and fluorescence of single cells or particles in a stream.

Assay [10] concerns HT-1080. The assay can be described thus: Induction of ROS accumulation in human HT-1080 cells at 1 uM pretreated with ferroptosis inhibitor, Fer-1 for 2 hrs followed by compound addition and further incubated for 12 hrs by DCFH-DA staining based flow cytometry analysis. Format: functional, cell-based. The essentials:
as §3

Assay [11] deals with Protein cereblon/Phospholipid hydroperoxide glutathione peroxidase GPX4 (Homo sapiens, UniProt P36969+Q96SW2). The assay can be described thus: PROTAC activity at CRBN/GPX4 (unknown origin). Format: protein assay.

Calls of active or inactive are those of the source. No cut-off for these calls is given here.

T1 sequence (P36969 whole entry, looked up): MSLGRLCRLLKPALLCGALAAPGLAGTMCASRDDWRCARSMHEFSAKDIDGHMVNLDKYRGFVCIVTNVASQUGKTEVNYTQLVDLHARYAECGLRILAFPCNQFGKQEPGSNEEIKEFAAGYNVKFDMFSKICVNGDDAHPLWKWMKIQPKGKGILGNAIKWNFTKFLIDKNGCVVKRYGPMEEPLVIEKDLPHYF
T1 sequence (P40337 whole entry, looked up): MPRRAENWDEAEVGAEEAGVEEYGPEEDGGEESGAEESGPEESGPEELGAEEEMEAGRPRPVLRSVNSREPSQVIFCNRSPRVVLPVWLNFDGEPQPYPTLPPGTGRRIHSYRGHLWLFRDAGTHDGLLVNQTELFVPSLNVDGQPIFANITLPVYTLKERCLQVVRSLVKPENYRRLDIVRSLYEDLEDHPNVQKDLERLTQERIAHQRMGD
von Hippel-Lindau disease tumor suppressor/Phospholipid hydroperoxide glutathione peroxidase GPX4, sequence (P40337 whole entry): as the sequence (P40337 whole entry, looked up) above
von Hippel-Lindau disease tumor suppressor/Phospholipid hydroperoxide glutathione peroxidase GPX4, sequence (P36969 whole entry): as the sequence (P36969 whole entry, looked up) above
Protein cereblon/Phospholipid hydroperoxide glutathione peroxidase GPX4, sequence (Q96SW2 whole entry): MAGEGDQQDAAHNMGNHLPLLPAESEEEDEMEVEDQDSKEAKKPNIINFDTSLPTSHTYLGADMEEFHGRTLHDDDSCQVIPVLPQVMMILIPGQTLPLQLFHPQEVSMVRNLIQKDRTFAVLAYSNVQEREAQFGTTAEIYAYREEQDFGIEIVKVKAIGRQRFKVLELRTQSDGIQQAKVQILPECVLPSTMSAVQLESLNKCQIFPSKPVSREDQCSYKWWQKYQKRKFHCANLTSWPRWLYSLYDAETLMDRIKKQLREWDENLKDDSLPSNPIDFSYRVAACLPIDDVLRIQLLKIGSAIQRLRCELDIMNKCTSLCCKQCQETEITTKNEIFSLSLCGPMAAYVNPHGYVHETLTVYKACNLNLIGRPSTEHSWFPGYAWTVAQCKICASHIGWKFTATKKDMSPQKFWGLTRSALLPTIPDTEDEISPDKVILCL
Protein cereblon/Phospholipid hydroperoxide glutathione peroxidase GPX4, sequence (P36969 whole entry): as the sequence (P36969 whole entry, looked up) above

A word on the IC50: it is the concentration needed to halve the response being measured. For the compound `Cc1ncsc1-c1ccc(CNC(=O)[C@@H]2C[C@@H](O)CN2C(=O)[C@@H](NC(=O)COCCOCCOCCOc2ccc(C(c3ccc(Cl)cc3)N3CCN(C(=O)c4noc(C)c4[N+](=O)[O-])CC3)cc2)C(C)(C)C)cc1` (stereo not given in full), in the assay on HT-1080 [1], the IC50 turned out to be 3240 nM.
With `Cc1onc(C(=O)N2CCN(C(c3ccc(Cl)cc3)c3ccc(Cl)cc3)CC2)c1[N+](=O)[O-]`, the concentration for half-maximal inhibition (IC50) in the assay on HT-1080 [1] worked out at 153 nM.
For `Cc1ncsc1-c1ccc(CNC(=O)[C@@H]2C[C@@H](O)CN2C(=O)[C@@H](NC(=O)CCCCCCCCOc2ccc(C(c3ccc(Cl)cc3)N3CCN(C(=O)c4noc(C)c4[N+](=O)[O-])CC3)cc2)C(C)(C)C)cc1` (stereo not given in full), the IC50 in the assay on HT-1080 [1] worked out at 767 nM.
Broadly, the Emax is the size of the effect at its maximum, as opposed to the concentration needed. For orientation: EC50 means the midpoint of the concentration-response curve. Take `Cc1ncsc1-c1ccc(CNC(=O)[C@@H]2C[C@@H](O)CN2C(=O)[C@@H](NC(=O)CCCCCCCCCOc2ccc(C(c3ccc(Cl)cc3)N3CCN(C(=O)c4noc(C)c4[N+](=O)[O-])CC3)cc2)C(C)(C)C)cc1` (stereo not given in full): the Activity in assay [2] was 50%; in assay [5], “Dose-Dependent Effect”; in assay [8], above 80%; with HT-1080 [9], “Dose-Dependent Effect”. Moreover, the result in assay [3] was Active. For the same compound, the IC50 with HT-1080 [1] is 435 nM. Moreover, in assay [4], the Emax amounted to 86%. For the same compound, the concentration giving a half-maximal response (EC50) in assay [6] turned out to be 135 nM. Further, the outcome (in assay [7]; in the assay with HT-1080 [10]) was inactive.
Regarding `Cc1ncsc1-c1ccc(CNC(=O)[C@@H]2C[C@@H](O)CN2C(=O)[C@@H](NC(=O)CCCCCCOc2ccc(C(c3ccc(Cl)cc3)N3CCN(C(=O)c4noc(C)c4[N+](=O)[O-])CC3)cc2)C(C)(C)C)cc1` (stereo not given in full), the concentration for half-maximal inhibition (IC50) in the assay on HT-1080 [1] came to 1360 nM.
Same read-out and setting: the value for `Cc1ncsc1-c1ccc(CNC(=O)[C@@H]2C[C@@H](O)CN2C(=O)[C@@H](NC(=O)COCCOCCOc2ccc(C(c3ccc(Cl)cc3)N3CCN(C(=O)c4noc(C)c4[N+](=O)[O-])CC3)cc2)C(C)(C)C)cc1` (stereo not given in full) was 2070 nM.
Take `Cc1ncsc1-c1ccc(CNC(=O)[C@@H]2C[C@@H](O)CN2C(=O)[C@@H](NC(=O)CCCCCOc2ccc(C(c3ccc(Cl)cc3)N3CCN(C(=O)c4noc(C)c4[N+](=O)[O-])CC3)cc2)C(C)(C)C)cc1` (stereo not given in full): in the assay with HT-1080 [1], the half-inhibitory concentration (IC50) came out at 2290 nM.
On to `Cc1ncsc1-c1ccc(CNC(=O)[C@@H]2C[C@@H](O)CN2C(=O)[C@@H](NC(=O)COc2ccc(C(c3ccc(Cl)cc3)N3CCN(C(=O)c4noc(C)c4[N+](=O)[O-])CC3)cc2)C(C)(C)C)cc1` (stereo not given in full), for which, in the assay with HT-1080 [1], the IC50 is 2140 nM.
`Cc1ncsc1-c1ccc(CNC(=O)[C@@H]2C[C@@H](O)CN2C(=O)[C@@H](NC(=O)CCCCOc2ccc(C(c3ccc(Cl)cc3)N3CCN(C(=O)c4noc(C)c4[N+](=O)[O-])CC3)cc2)C(C)(C)C)cc1` (stereo not given in full): in the assay with HT-1080 [1], the IC50 is 1540 nM.
As for `Cc1ncsc1-c1ccc(CNC(=O)[C@@H]2C[C@@H](O)CN2C(=O)[C@@H](NC(=O)CCOc2ccc(C(c3ccc(Cl)cc3)N3CCN(C(=O)c4noc(C)c4[N+](=O)[O-])CC3)cc2)C(C)(C)C)cc1` (stereo not given in full), the IC50 with HT-1080 [1] was 2160 nM.
As to `Cc1ncsc1-c1ccc(CNC(=O)[C@@H]2C[C@@H](O)CN2C(=O)[C@@H](NC(=O)CCCCCCCOc2ccc(C(c3ccc(Cl)cc3)N3CCN(C(=O)c4noc(C)c4[N+](=O)[O-])CC3)cc2)C(C)(C)C)cc1` (stereo not given in full), the half-maximal inhibitory concentration (IC50) in the assay on HT-1080 [1] stood at 1680 nM.
For `Cc1ncsc1-c1ccc(CNC(=O)[C@@H]2C[C@@H](O)CN2C(=O)[C@@H](NC(=O)CCCCCCCCCCCOc2ccc(C(c3ccc(Cl)cc3)N3CCN(C(=O)c4noc(C)c4[N+](=O)[O-])CC3)cc2)C(C)(C)C)cc1` (stereo not given in full), the 50% inhibitory concentration (IC50) with HT-1080 [1] is 2350 nM.
Regarding `Cc1ncsc1-c1ccc(CNC(=O)[C@@H]2C[C@@H](O)CN2C(=O)[C@@H](NC(=O)CCCOc2ccc(C(c3ccc(Cl)cc3)N3CCN(C(=O)c4noc(C)c4[N+](=O)[O-])CC3)cc2)C(C)(C)C)cc1` (stereo not given in full), the inhibition result in the assay with HT-1080 [1] was “inactive”.
Compound `O=C1CCC(N2C(=O)c3cccc(NCCOCCOCCOCCn4cc(COc5ccc(N(C(=O)CCl)C(C(=O)NCCc6ccccc6)c6cccs6)cc5Cl)nn4)c3C2=O)C(=O)N1` (stereo not given) yielded a half-maximal effective concentration (EC50) in [11] of 200 nM.
Consider `Cc1ncsc1-c1ccc([C@H](C)NC(=O)[C@@H]2C[C@@H](O)CN2C(=O)[C@@H](NC(=O)CCCCCCCCCOc2ccc(C(c3ccc(Cl)cc3)N3CCN(C(=O)c4noc(C)c4[N+](=O)[O-])CC3)cc2)C(C)(C)C)cc1` (stereo not given in full), for which the half-maximal inhibitory concentration (IC50) in the assay on HT-1080 [1] was 1210 nM.
`Cc1ncsc1-c1ccc(CNC(=O)[C@@H]2C[C@@H](O)CN2C(=O)[C@@H](NC(=O)CCCCCCCCCCOc2ccc(C(c3ccc(Cl)cc3)N3CCN(C(=O)c4noc(C)c4[N+](=O)[O-])CC3)cc2)C(C)(C)C)cc1` (stereo not given in full): the IC50 with HT-1080 [1] amounted to 889 nM.
The same measure, in the same setting: for `Cc1ncsc1-c1ccc(CNC(=O)[C@@H]2C[C@@H](O)CN2C(=O)[C@@H](NC2CC3(CCN(C(=O)COc4ccc(C(c5ccc(Cl)cc5)N5CCN(C(=O)c6noc(C)c6[N+](=O)[O-])CC5)cc4)CC3)C2)C(C)(C)C)cc1` (stereo not given in full) the value was 1350 nM; for `Cc1ncsc1-c1ccc(CNC(=O)[C@@H]2C[C@@H](O)CN2C(=O)[C@@H](NC(=O)COCCOc2ccc(C(c3ccc(Cl)cc3)N3CCN(C(=O)c4noc(C)c4[N+](=O)[O-])CC3)cc2)C(C)(C)C)cc1` (stereo not given in full), 1830 nM; for `Cc1ncsc1-c1ccc(CNC(=O)[C@@H]2C[C@@H](O)CN2C(=O)[C@@H](NC(=O)CN2CCN(CC3CCN(C(=O)COc4ccc(C(c5ccc(Cl)cc5)N5CCN(C(=O)c6noc(C)c6[N+](=O)[O-])CC5)cc4)CC3)CC2)C(C)(C)C)cc1` (stereo not given in full), 4760 nM.
The same measure, in the same setting: for `Cc1ncsc1-c1ccc(CNC(=O)[C@@H]2C[C@@H](O)CN2C(=O)[C@@H](NC(=O)C2CCN(CC3CCN(C(=O)COc4ccc(C(c5ccc(Cl)cc5)N5CCN(C(=O)c6noc(C)c6[N+](=O)[O-])CC5)cc4)CC3)CC2)C(C)(C)C)cc1` (stereo not given in full) the value was 4450 nM.
As to `Cc1ncsc1-c1ccc(CNC(=O)[C@@H]2C[C@@H](O)CN2C(=O)[C@@H](NC(=O)COCCOCCOCCOCCOc2ccc(C(c3ccc(Cl)cc3)N3CCN(C(=O)c4noc(C)c4[N+](=O)[O-])CC3)cc2)C(C)(C)C)cc1` (stereo not given in full), the half-inhibitory concentration (IC50) in the assay on HT-1080 [1] was found to be 4730 nM.

The values are drawn from ChEMBL document CHEMBL5344461, “ZX703: A Small-Molecule Degrader of GPX4 Inducing Ferroptosis in Human Cancer Cells” (ACS Med Chem Lett, 2024).
